# From ChEMBL document CHEMBL1124749, “Analogues of 1,5-bis(4-amidinophenoxy)pentane (pentamidine) in the treatment of experimental Pneumocystis carinii pneumonia” (J Med Chem, 1990)
# Several values for one entry are separate records, joined by “and”; a condition that tells them apart may be missing. Equal entries are not always repeated.
# Experiments:
# Pneumocystis carinii [1] = test: (§1) Ability to reduce the severity of PCP in immunosuppressed rats after (iv) administration of 10 mg/kg/day; type: functional
# Procedure, shortened: (§2)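 Male Sprague-Dawley rats (150–200 g, barrier raised) were given corticosteroids to induce PCP. From week 6, groups of eight or more received the compound by single daily iv injection in 0.4 mL saline for 14 days, generally at 10 mg/kg. Rats were killed at the end of week 8. GMS-stained lung sections were scored from 0.5 to 4 (4 = >50% involvement), with saline and pentamidine control groups.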
# Calf thymus DNA = test: DNA binding affinity at low ionic strength as change in midpoint; type: nucleic-acid assay; details: Bos taurus
# [2] = Cytotoxicity in […], spleen and kidneys for pathologic changes by light microscopy.+ = animals survived without observable distress; type: tissue-based; details: rat
# Procedure, shortened: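 In corticosteroid-immunosuppressed rats given 14 daily iv doses for PCP, liver, spleen and kidneys were examined for pathology by light microscopy, and health was recorded daily. Toxicity was graded at 10 mg/kg or the highest dose tested on a scale from 0 (no local, clinical or histologic toxicity) to 4+ (≥50% of animals died).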
# Pneumocystis carinii [3] = test: as §1; type: functional; procedure, shortened: as §2; remark: listed apart in the source
# Serine protease 1 [4] = target: T1, Serine protease 1 (Homo sapiens, UniProt P07477); test: Inhibition of trypsin by amidase assay.
# T1 sequence (P07477 whole entry): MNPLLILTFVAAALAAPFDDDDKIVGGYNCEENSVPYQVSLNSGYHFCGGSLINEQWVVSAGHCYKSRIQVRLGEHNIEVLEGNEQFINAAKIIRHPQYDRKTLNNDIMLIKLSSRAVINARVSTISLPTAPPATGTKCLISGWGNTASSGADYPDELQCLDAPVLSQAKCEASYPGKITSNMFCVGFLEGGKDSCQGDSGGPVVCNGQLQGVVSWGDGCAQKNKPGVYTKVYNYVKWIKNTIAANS
# Rattus norvegicus [5] = test: as §1; type: functional; procedure, shortened: as §2
# Rattus norvegicus [6] = species on record: Rattus norvegicus; test: Ability to reduce the severity of PCP in histologic score (represents scattered cysts,25-50% lung involved with small intense areas of infection); type: functional; procedure, shortened: as §2
# Rattus norvegicus [7] = species on record: Rattus norvegicus; test: Ability to reduce the severity of PCP in histologic score (represents >50% lung involved with many intense areas of focal infection); type: functional; procedure, shortened: as §2
# Serine protease 1 [8] = target: T1, Serine protease 1; test: Inhibition of trypsin by amidase assay
# Rattus norvegicus [9] = test: Ability to reduce the severity of PCP in immunosuppressed rats after(iv) administration of 10 mg/kg/day; type: functional; details: in the assay text read “1.25 mg/kg/day” for “10 mg/kg/day”; procedure, shortened: as §2
# Pneumocystis carinii [10] = test: Ability to reduce the severity of PCP in immunosuppressed rats after (i.v.) administration of 10 mg/kg/day; type: functional; details: route intravenous; procedure, shortened: as §2
# [11] = Cytotoxicity in […], spleen and kidneys for pathologic changes by light microscopy.++ = most animals survived, with severe distress and marked local toxicity and some systemic toxicity and histopathologic abnormalities; type: tissue-based; details: rat
# Procedure, shortened: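 Male Sprague-Dawley rats (150–200 g), corticosteroid-immunosuppressed to induce PCP; from week 6, single daily iv injection for 14 days, usually 10 mg/kg in 0.4 mL saline (lower if insoluble or toxic); killed end of week 8. Liver, spleen, kidneys examined by light microscopy; daily health observation; toxicity graded 0 to 4+ at 10 mg/kg or highest dose tested.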
# Rattus norvegicus [12] = test: Ability to reduce the severity of PCP in immunosuppressed rats after (iv)administration; not tested in animals, Insoluble; type: functional, organism-based
compound,measurement,setting,value
Cl.N=C(N)c1ccc(NCCCCNc2ccc(C(=N)N)cc2N)c(N)c1,No. of animals,Pneumocystis carinii [1],0
same,ΔTm,Calf thymus DNA,10.5 °C
same,Toxicity,[2],animals survived without observable distress
same,No. of animals,Pneumocystis carinii [3],4
same,Ki,Serine protease 1 [4],11.1 µM
Cl.N=C(N)c1ccc(OCCCCOc2ccc(C(=N)N)cc2N)c(N)c1,No. of animals,Rattus norvegicus [5],1
same,No. of animals,Pneumocystis carinii [1],2
same,No. of animals,Rattus norvegicus [6],0
same,ΔTm,Calf thymus DNA,9.6 °C
same,No. of animals,Pneumocystis carinii [3],5
same,No. of animals,Rattus norvegicus [7],0
same,Ki,Serine protease 1 [4],9.1 µM
COc1cc(C(=N)N)ccc1OCCCCCOc1ccc(C(=N)N)cc1OC.Cl.Cl,No. of animals,Pneumocystis carinii [1],2
same,ΔTm,Calf thymus DNA,12 °C
same,No. of animals,Pneumocystis carinii [3],4
same,Ki,Serine protease 1 [4],1.3 µM
Cl.N=C(N)c1ccc(OCCOc2ccc(C(=N)N)cc2N)c(N)c1,No. of animals,Rattus norvegicus [6],0
same,ΔTm,Calf thymus DNA,8.8 °C
same,Ki,Serine protease 1 [8],5 µM
same,No. of animals,Pneumocystis carinii [3],4
same,No. of animals,Rattus norvegicus [7],0
Cl.N=C(N)c1ccc(OCCCCCOc2ccc(C(=N)N)cc2)cc1 [PENTAMIDINE HYDROCHLORIDE],No. of animals,Pneumocystis carinii [1],21
same,ΔTm,Calf thymus DNA,10.7 °C
same,No. of animals,Pneumocystis carinii [3],28
same,Ki,Serine protease 1 [4],2.3 µM
Cl.c1cc(C2=NCCN2)ccc1OCCCCCOc1ccc(C2=NCCN2)cc1,No. of animals,Rattus norvegicus [6],0
same,ΔTm,Calf thymus DNA,10.5 °C
same,No. of animals,Pneumocystis carinii [3],3
same,No. of animals,Rattus norvegicus [7],0
same,Ki,Serine protease 1 [4],> 2000 µM
Cl.Cl.N=C(N)c1cccc(OCCCCCCOc2cccc(C(=N)N)c2)c1,No. of animals,Pneumocystis carinii [1],1
same,ΔTm,Calf thymus DNA,7.3 °C
same,Toxicity,[2],animals survived without observable distress
same,No. of animals,Pneumocystis carinii [3],4
same,Ki,Serine protease 1 [4],4 µM
Cl.Cl.N=C(N)c1cccc(OCCCOc2cccc(C(=N)N)c2)c1,No. of animals,Pneumocystis carinii [1],2
same,ΔTm,Calf thymus DNA,7.6 °C
same,No. of animals,Pneumocystis carinii [3],1
same,Ki,Serine protease 1 [4],1.1 µM
Cl.N=C(N)c1ccc(OCCCCCCOc2ccc(C(=N)N)cc2[N+](=O)[O-])c([N+](=O)[O-])c1,No. of animals,Rattus norvegicus [9],1
Cl.N=C(N)c1ccc(NCCNc2ccc(C(=N)N)cc2N)c(N)c1,No. of animals,Pneumocystis carinii [1],0
same,ΔTm,Calf thymus DNA,9.1 °C
same,Toxicity,[2],animals survived without observable distress
same,No. of animals,Pneumocystis carinii [3],0
same,Ki,Serine protease 1 [4],12.7 µM
Cl.Cl.N=C(N)c1ccc(OCCCCCCOc2ccc(C(=N)N)cc2)cc1,No. of animals,Pneumocystis carinii [1],3
same,ΔTm,Calf thymus DNA,9.1 °C
same,No. of animals,Pneumocystis carinii [3],3
same,Ki,Serine protease 1 [4],2.7 µM
Cl.Cl.N=C(N)c1ccc(OCCCOc2ccc(C(=N)N)cc2)cc1,No. of animals,Pneumocystis carinii [1],3
same,ΔTm,Calf thymus DNA,14.7 °C
same,Toxicity,[2],animals survived without observable distress
same,No. of animals,Pneumocystis carinii [3],4
same,Ki,Serine protease 1 [4],3.3 µM
Cl.N=C(N)c1ccc(NCCCCCCNc2ccc(C(=N)N)cc2N)c(N)c1,No. of animals,Pneumocystis carinii [1],3
same,ΔTm,Calf thymus DNA,8.3 °C
same,Toxicity,[2],animals survived without observable distress
same,No. of animals,Pneumocystis carinii [3],1
same,Ki,Serine protease 1 [4],5.3 µM
Cl.Cl.N=C(N)c1cccc(OCCCCCOc2cccc(C(=N)N)c2)c1,No. of animals,Pneumocystis carinii [1],4
same,ΔTm,Calf thymus DNA,6.8 °C
same,Toxicity,[2],animals survived without observable distress
same,No. of animals,Pneumocystis carinii [3],3
same,Ki,Serine protease 1 [4],3.8 µM
Cl.N=C(N)c1ccc(NCCCCCNc2ccc(C(=N)N)cc2[N+](=O)[O-])c([N+](=O)[O-])c1,ΔTm,Calf thymus DNA,12.7 °C
same,No. of animals,Pneumocystis carinii [10],2 and 1
same,No. of animals,Pneumocystis carinii [3],3
same,Ki,Serine protease 1 [4],8 µM
Cl.Cl.N=C(N)c1ccc(OCCCOc2ccc(C(=N)N)cc2N)c(N)c1,No. of animals,Rattus norvegicus [5],1
same,No. of animals,Pneumocystis carinii [1],2
same,No. of animals,Rattus norvegicus [6],0
same,ΔTm,Calf thymus DNA,13.6 °C
same,No. of animals,Pneumocystis carinii [3],4
same,No. of animals,Rattus norvegicus [7],0
same,Ki,Serine protease 1 [4],5.8 µM
Cl.N=C(N)c1ccc(NCCCNc2ccc(C(=N)N)cc2[N+](=O)[O-])c([N+](=O)[O-])c1,No. of animals,Rattus norvegicus [5],0
same,ΔTm,Calf thymus DNA,12.8 °C
same,No. of animals,Pneumocystis carinii [3],0
same,Toxicity,[11],"most animals survived, with severe distress and marked local toxicity and some systemic toxicity and histopathologic abnormalities"
same,Ki,Serine protease 1 [4],4.3 µM
Cl.N=C(N)c1ccc(NCCCNc2ccc(C(=N)N)cc2)cc1,No. of animals,Pneumocystis carinii [1],5 and 2
same,No. of animals,Rattus norvegicus [6],0
same,ΔTm,Calf thymus DNA,11.6 °C
same,Toxicity,[2],animals survived without observable distress
same,No. of animals,Pneumocystis carinii [3],1
same,No. of animals,Rattus norvegicus [7],0
same,Ki,Serine protease 1 [4],1.1 µM
Cl.Cl.N=C(N)c1ccc(OCCCCCOc2ccc(C(=N)N)cc2[N+](=O)[O-])c([N+](=O)[O-])c1,No. of animals,Pneumocystis carinii [1],0
same,ΔTm,Calf thymus DNA,9.7 °C
same,No. of animals,Pneumocystis carinii [3],2
same,Ki,Serine protease 1 [4],1 µM
Cl.Cl.N=C(N)c1ccc(OCCCCOc2ccc(C(=N)N)cc2Cl)c(Cl)c1,No. of animals,Rattus norvegicus [5]; in the assay text read “1.25 mg/kg/day” for “10 mg/kg/day”,0
same,ΔTm,Calf thymus DNA,8.9 °C
same,No. of animals,Pneumocystis carinii [10],2 and 3
same,No. of animals,Pneumocystis carinii [3],1
Cl.N=C(N)c1ccc(NCCCCCNc2ccc(C(=N)N)cc2N)c(N)c1,No. of animals,Pneumocystis carinii [1],3
same,ΔTm,Calf thymus DNA,11 °C
same,Toxicity,[2],animals survived without observable distress
same,No. of animals,Pneumocystis carinii [3],2
same,Ki,Serine protease 1 [4],4.8 µM
Cl.Cl.N=C(N)c1ccc(OCCCCOc2ccc(C(=N)N)cc2[N+](=O)[O-])c([N+](=O)[O-])c1,No. of animals,Pneumocystis carinii [1],0
same,ΔTm,Calf thymus DNA,8.5 °C
same,No. of animals,Pneumocystis carinii [3],0
same,Ki,Serine protease 1 [4],5.4 µM
COc1cc(C(=N)N)ccc1OCCCOc1ccc(C(=N)N)cc1OC.Cl.Cl,No. of animals,Pneumocystis carinii [1],7
same,ΔTm,Calf thymus DNA,16.3 °C
same,No. of animals,Pneumocystis carinii [10],0
same,No. of animals,Pneumocystis carinii [3],1
same,Ki,Serine protease 1 [4],1.3 µM
Cl.N=C(N)c1ccc(NCCCCCNc2ccc(C(=N)N)cc2)cc1,ΔTm,Calf thymus DNA,11.3 °C
same,No. of animals,Pneumocystis carinii [3],2
same,Ki,Serine protease 1 [4],1.4 µM
Cl.N=C(N)c1ccc(OCCCCCCOc2ccc(C(=N)N)cc2N)c(N)c1,No. of animals,Rattus norvegicus [6],3
same,ΔTm,Calf thymus DNA,9.5 °C
same,No. of animals,Pneumocystis carinii [3],1
same,No. of animals,Rattus norvegicus [7],0
same,Ki,Serine protease 1 [4],293 µM
Cl.Cl.N=C(N)c1ccc(OCCCCOc2ccc(C(=N)N)cc2)cc1,No. of animals,Pneumocystis carinii [1],8
same,ΔTm,Calf thymus DNA,8.3 °C
same,Toxicity,[2],Non-toxic
same,No. of animals,Pneumocystis carinii [10],0
same,No. of animals,Pneumocystis carinii [3],0
same,Ki,Serine protease 1 [4],1.5 µM
N=C(N)c1ccc(OCCCCCOc2ccc(C(=N)N)cc2Br)c(Br)c1,No. of animals,Rattus norvegicus [12],Insoluble
Cl.Cl.N=C(N)c1cccc(OCCCCOc2cccc(C(=N)N)c2)c1,No. of animals,Pneumocystis carinii [1],2
same,ΔTm,Calf thymus DNA,8.1 °C
same,No. of animals,Pneumocystis carinii [3],1
same,Ki,Serine protease 1 [4],1.8 µM
Cl.N=C(N)c1ccc(OCCCCCOc2ccc(C(=N)N)cc2N)c(N)c1,No. of animals,Rattus norvegicus [6],1
same,ΔTm,Calf thymus DNA,10.8 °C
same,Toxicity,[2],animals survived without observable distress
same,No. of animals,Pneumocystis carinii [3],5
same,No. of animals,Rattus norvegicus [7],0
same,Ki,Serine protease 1 [4],1.8 µM
COc1cc(C(=N)N)ccc1OCCCCOc1ccc(C(=N)N)cc1OC.Cl.Cl,No. of animals,Pneumocystis carinii [1],3
same,ΔTm,Calf thymus DNA,10.2 °C
same,No. of animals,Pneumocystis carinii [3],4
Cl.Cl.N=C(N)c1ccc(OCCCCCOc2ccc(C(=N)N)cc2Cl)c(Cl)c1,No. of animals,Pneumocystis carinii [1],0
same,ΔTm,Calf thymus DNA,10.5 °C
same,No. of animals,Pneumocystis carinii [3],0
N=C(N)c1ccc(OCCOc2ccc(C(=N)N)cc2)cc1,ΔTm,Calf thymus DNA,5.4 °C
same,Ki,Serine protease 1 [4],7.3 µM
Cl.N=C(N)c1ccc(NCCCNc2ccc(C(=N)N)cc2N)c(N)c1,No. of animals,Pneumocystis carinii [1],1
same,ΔTm,Calf thymus DNA,11 °C
same,Toxicity,[2],animals survived without observable distress
same,No. of animals,Pneumocystis carinii [3],4
same,Ki,Serine protease 1 [4],10.3 µM
Cl.N=C(N)c1ccc(NCCCCNc2ccc(C(=N)N)cc2)cc1,ΔTm,Calf thymus DNA,10.3 °C
same,No. of animals,Pneumocystis carinii [3],1
same,Ki,Serine protease 1 [4],1.6 µM
